Compound activity as filed in PubChem BioAssay.
S100A4 inh HTS: inhibitors of S100A4-myosin IIA peptide binding, primary screen, biochemical, fluorescence polarization, TAMRA-MyoIIA peptide | 360,000 compounds, 0.14% hits | inhibition, % at 10.7 µM;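 active means mean inhibition of at least 70% across replicates, with every replicate also reaching that level; inconclusive means mean inhibition reaches 70% but some replicates fall short; inactive means mean inhibition below 70%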
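Test system – S100A4 monomer (human) · Compound – single-point compound testing · Schedule – 5 min incubation before reading · Probe or stimulus – TAMRA-labelled myosin IIA heavy-chain peptide probe, 5 nM · Benchmarks – neutral control DMSO, positive control TFP · Medium – Calcium-containing HEPES buffer, pH 7.2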
SIRT5 block: SIRT5 desuccinylase inhibitors, primary screen, biochemical, fluorescence imaging, single point, set 5 | NAD-dependent protein deacylase sirtuin-5, mitochondrial (Homo sapiens), Q9NXA8 | Purified SirT5, succinyl-peptide AMC, trypsin-coupled fluorescence | inhibition, % at 15 µM | 330,000 compounds, 1.1% hits | AID 652115, 2013; in the data active means inhibition above about 15%; inconclusive means no clear call, values can overlap the other calls
CaV13 FRET inh: Primary screen for inhibitors of IQ motif and Ca2+-dependent inactivation inhibitor domain binding in CACNA1D, Förster resonance energy transfer in living cells, …; 340,000 compounds, 0.098% hits; inhibition, % at 12.3 µM; HEK cells, CFP/YFP FRET ICDI-IQ, plate reader, 10 min; percent FRET-ratio fall versus neutral wells;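 active means mean replicate inhibition of at least 30% and at least 1% of replicates passing that level; inconclusive means only one of the two criteria is met; inactive means neither criterion is met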
DENV2 CPE rescue: inhibitors of DENV2 cytopathic effect, primary screen, cell-based, plate reader, single concentration; DENV2-infected cells, cytopathic effect rescue; CPE inhibition, % at 9.99 µM; 350,000 compounds, 1.7% hits; AID 651640, 2012; in the data active means CPE inhibition above about 20%, passing the limit was not always enough; inconclusive means no clear call, values can overlap the other calls; tested in BHK-21 cells
MLL AF4-AF9 inh: inhibitors of AF4 peptide binding to AF9, primary screen, biochemical, AlphaScreen, biotin-AF4 peptide, FLAG-AF9, single point; inhibition, % at 10 µM; Protein AF-9 (Homo sapiens), P42568; 350,000 compounds, 0.47% hits; AID 651704, 2012;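 active means every replicate reaching a set inhibition limit, whatever the replicate mean, cut at about 25% in these data; inconclusive means mean inhibition reaches that limit but some replicates miss it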
Target sequence (P42568 whole entry, looked up): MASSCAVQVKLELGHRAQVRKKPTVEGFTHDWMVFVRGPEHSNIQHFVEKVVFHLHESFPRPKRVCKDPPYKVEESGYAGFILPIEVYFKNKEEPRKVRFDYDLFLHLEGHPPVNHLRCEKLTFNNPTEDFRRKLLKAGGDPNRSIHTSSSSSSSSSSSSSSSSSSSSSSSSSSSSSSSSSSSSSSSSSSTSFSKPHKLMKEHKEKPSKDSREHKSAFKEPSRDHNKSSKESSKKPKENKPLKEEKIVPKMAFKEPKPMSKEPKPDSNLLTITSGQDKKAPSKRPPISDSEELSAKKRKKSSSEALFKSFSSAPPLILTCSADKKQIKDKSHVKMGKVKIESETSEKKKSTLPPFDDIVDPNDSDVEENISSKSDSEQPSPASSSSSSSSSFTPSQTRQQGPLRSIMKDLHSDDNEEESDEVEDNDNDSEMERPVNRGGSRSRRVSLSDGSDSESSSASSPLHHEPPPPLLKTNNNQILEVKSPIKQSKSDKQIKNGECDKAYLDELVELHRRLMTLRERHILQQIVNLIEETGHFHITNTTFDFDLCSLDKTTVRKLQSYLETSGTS
Hits are given with their value; . = inactive; ? = inconclusive; / = not tested or not shown; + = active, no number. In the library only some 2.7% were active in any assay of this set; here they are far more common.

SMILES	S100A4 inh HTS	SIRT5 block	CaV13 FRET inh	DENV2 CPE rescue	MLL AF4-AF9 inh
CCOC(=O)c1ccccc1NC(=O)c1cccc([N+](=O)[O-])c1	.	/	.	.	.
O=C(NC1CCCCC1)N[C@@H]1CC[C@H](CCNS(=O)(=O)c2ccc(Cl)cc2)O[C@H]1CO	.	.	/	.	.
Cc1ccc(Cc2c(-c3ccc(Br)cc3)nc3cc(C)ccn23)cc1	.	28	.	.	.
CO[C@@H]1CN(C)C(=O)c2cc(NC(=O)c3ccccc3F)ccc2OC[C@@H](C)N(C(C)=O)C[C@H]1C	.	.	/	.	.
C[C@@H]1CN([C@H](C)CO)C(=O)Cc2cc(NC(=O)Cc3ccccc3)ccc2O[C@@H]1CN(C)S(C)(=O)=O	.	.	/	.	.
CCOc1ccc(C2CC(c3c(O)c4ccccc4oc3=O)=NN2c2ccccc2)cc1OC (configuration not stated)	.	.	165	.	.
NC1=NC[C@H](c2ccccc2)N1CC1CCCCC1	.	/	.	.	.
C[C@@H]1CCCCO[C@H](CN(C)C(=O)Nc2cccc3ccccc23)[C@@H](C)CN([C@@H](C)CO)C(=O)c2cc(NS(=O)(=O)c3ccccc3)ccc2O1	.	15	/	34	.
Cc1ccc(-c2csc(NCCn3c(-c4ccncc4)nc4cc(C(F)(F)F)ccc43)n2)cc1	.	17	.	.	/
CCCC[C@@H]1CNC(=O)C(=O)N1CCCCC1CCCCC1	.	/	.	42	.
Cc1ccccc1S(=O)(=O)N1CC[C@@H]2[C@H]1c1cc(Br)ccc1N(C)[C@H]2CO	/	/	/	66	/
C[C@H]1CCCCO[C@H](CN(C)Cc2ccncc2)[C@@H](C)CN([C@@H](C)CO)C(=O)c2cc(NC(=O)NC3CCCCC3)ccc2O1	.	.	/	.	.
O=C(NCC[C@H]1CC[C@H](NS(=O)(=O)c2ccc(Cl)cc2)[C@H](CO)O1)Nc1ccc(F)cc1	.	.	/	.	30
O=C(NCc1ccccc1)[C@@H]1[C@@H](CO)[C@@H]2Cn3c(cccc3=O)[C@@H]2N1Cc1ccccc1F	.	.	/	22.9	.
Oc1ccc(COCc2ccccc2)c2cccnc12	.	/	/	/	66
Cc1ccccc1-c1ccc([C@@H]2[C@@H](CO)N3CCCCN(C(=O)c4cccnc4)C[C@H]23)cc1	.	.	/	49.1	.
CCS(=O)(=O)Nc1ccc2c(c1)C(=O)N(C)[C@H]1CC[C@H](CC(=O)N3CCCCC3)O[C@@H]1CO2	.	.	/	.	.
COc1ccc(S(=O)(=O)N(C)C[C@H]2Oc3ccc(NC(=O)CCC(F)(F)F)cc3C(=O)N([C@@H](C)CO)C[C@@H]2C)cc1	.	.	/	.	.
Cc1ccc(S(=O)(=O)N(C)C[C@@H]2Oc3ncc(C#Cc4ccccc4)cc3C(=O)N([C@H](C)CO)C[C@@H]2C)cc1	.	16	/	.	.
Nc1nc(-c2ccc([N+](=O)[O-])cc2)cc(=O)[nH]1	.	.	.	133	.
CC(=O)CCc1ccc(OCC(=O)Nc2cccc(S(=O)(=O)N(C)c3ccccc3)c2)cc1	.	17	.	.	.
C[C@@H]1CN([C@@H](C)CO)C(=O)Cc2cc(NC(=O)Nc3ccc(C(F)(F)F)cc3)ccc2O[C@H]1CN(C)S(=O)(=O)c1cccs1	.	.	/	35	.
NCCCn1c(C(=O)c2cc(Cl)c(N)c(Cl)c2)c2ccccc2[n+]1[O-]	.	40	.	.	.
N#C[C@@H]1N[C@@H](CO)[C@@H]1c1ccc(C#CC2CCCCC2)cc1	.	.	/	.	.
COC(=O)c1ccc(N2NC(=O)/C(=C/c3ccc(-c4ccc(Cl)c(C(=O)O)c4)o3)C2=O)cc1	.	23.5	.	.	.
SMILES	S100A4 inh HTS	SIRT5 block	CaV13 FRET inh	DENV2 CPE rescue	MLL AF4-AF9 inh
C[C@@H]1CCCCO[C@@H](CN(C)C(=O)C2CCCCC2)[C@H](C)CN([C@H](C)CO)C(=O)c2cc(NC(=O)Nc3ccccc3)ccc2O1	.	.	/	.	.
C[C@@H]1CN([C@H](C)CO)C(=O)c2cc(NC(=O)CCCN(C)C)ccc2O[C@@H](C)CCCCO[C@H]1CN(C)S(=O)(=O)c1ccc(Cl)cc1	.	.	/	.	.
CC(C)CC#Cc1ccc2c(c1)O[C@H](CN(C)Cc1ccncc1)[C@H](C)CN([C@@H](C)CO)S2(=O)=O	.	.	/	.	.
O=C(NC1CCCCC1)[C@H]1[C@H](CO)[C@H]2Cn3c(cccc3=O)[C@H]2N1C(=O)CC1CC1	102	.	/	.	.
C[C@H]1CCCCO[C@H](CN(C)Cc2ccncc2)[C@@H](C)CN([C@@H](C)CO)C(=O)c2cc(N(C)C)ccc2O1	.	.	/	.	.
Cc1ccc(-c2ccc(C3[C@H]4CNC[C@@H]3N4C(=O)NC(C)C)cc2)cc1 (some centres not stated)	.	.	/	.	.
C[C@@H]1CN([C@@H](C)CO)C(=O)c2cc(NC(=O)c3ccccc3)ccc2O[C@@H](C)CCCCO[C@H]1CN(C)CC1CCCCC1	.	.	/	.	27.2
C[C@@H]1CCCCO[C@@H](CN(C)Cc2ccc(Cl)c(Cl)c2)[C@@H](C)CN([C@H](C)CO)C(=O)c2cc(NC(=O)Nc3cccc4ccccc34)ccc2O1	.	/	/	21.9	.
COc1ccc(NC(=O)N(C)C[C@@H]2Oc3ccc(NC(=O)Nc4ccccc4)cc3CC(=O)N([C@@H](C)CO)C[C@@H]2C)cc1	.	.	/	25	.
CC1CCCCC12NC(=O)N(CC(=O)NCc1cccs1)C2=O (configuration not stated)	.	/	.	28.9	.
CC(O)(Cc1cccnc1)c1cccs1 (configuration not stated)	.	.	.	77	.
Cn1c(=O)n(C)c2cc(/C=N/N=C3/NC(=O)C(CC(=O)O)S3)ccc21 (configuration not stated)	.	18.7	.	.	.
C[C@H]1CCCCO[C@H](CN(C)C)[C@@H](C)CN([C@@H](C)CO)C(=O)c2cc(NC(=O)Nc3cccc4ccccc34)ccc2O1	.	.	/	?	.
CCCCCNC(=O)c1ccc(NS(=O)(=O)c2ccc3[nH]c(=O)[nH]c3c2)cc1	.	.	/	.	.
CO[C@H]1CN(C)C(=O)c2ccc(NS(=O)(=O)c3ccccc3C)cc2OC[C@@H](C)NC[C@H]1C	.	.	/	.	.
CC(C)NC(=O)N(C)C[C@@H]1Oc2c(NS(=O)(=O)c3cn(C)cn3)cccc2C(=O)N([C@@H](C)CO)C[C@@H]1C	.	.	/	.	.
Oc1ccc(Cc2ccccc2)c2cccnc12	.	/	.	.	57
Cc1ccc(-c2nc(NCCCO)c3ccccc3n2)cc1	.	.	.	31.3	.
O=C(C[C@H]1CC[C@H]2[C@@H](COC[C@H](O)CN2S(=O)(=O)c2ccc(F)cc2)O1)NCC1CC1	.	.	/	.	.
C[C@H](O)[C@@H]1C(=O)N2CCc3c([nH]c4cccc(-c5ccccc5)c34)[C@@H]2C[C@@H]1N(C)C(=O)Nc1ccccc1	.	.	.	.	/
